According to ChEMBL document CHEMBL3045704, “Biflavonoids isolated from Selaginella lepidophylla inhibit photosynthesis in spinach chloroplasts” (J Agric Food Chem, 2008):
The source made the active and inactive calls. The calls are words filed in the database; no cut-off is given here.

Columns and labels:
Spinacia oleracea [1] = assay: Inhibition of thylakoid membrane bound Magnesium-transporting Mg2+ ATPase in Spinacia oleracea (spinach) leaves chloroplasts assessed as enzyme activity at 300 uM; parameters: scale not given: the % may be the effect or the level left
Summary of the method: (§1)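 Chloroplasts were ground in 350 mM sorbitol, 5 mM ascorbate and 20 mM MES pH 6.5, centrifuged 3000g for 60 s, washed, and resuspended in 35 mM HEPES pH 7.6. Light-triggered thylakoid-bound Mg2+-ATPase was assayed via released Pi (Sumner method), expressed as µM P/mg Chl/h and as % of control. Tested at 100–300 µM, or NH4Cl at 1–6 mM.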

Spinacia oleracea [2] = assay: Inhibition of thylakoid membrane bound Magnesium-transporting Mg2+ ATPase in Spinacia oleracea (spinach) leaves chloroplasts assessed as enzyme activity at 200 uM; parameters: scale not given: the % may be the effect or the level left; summary of the method: as §1
Spinacia oleracea [3] = assay: Inhibition of thylakoid membrane bound Magnesium-transporting Mg2+ ATPase in Spinacia oleracea (spinach) leaves chloroplasts assessed as enzyme activity at 100 uM; parameters: scale not given: the % may be the effect or the level left; summary of the method: as §1
[4] = biological target: T1, Photosystem I iron-sulfur center (Spinacia oleracea) (UniProt P10098); assay: Inhibition of photosystem I in Spinacia oleracea (spinach) leaves intact chloroplasts assessed as electron transport flow from TMQH2 to MV at 300 uM; parameters: scale not given: the % may be the effect or the level left
T1 sequence (whole entry): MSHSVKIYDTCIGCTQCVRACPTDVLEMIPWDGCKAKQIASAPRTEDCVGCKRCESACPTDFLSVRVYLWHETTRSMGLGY
Summary of the method: (§2)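 Electron flow from TMQH2 to MV was determined polarographically with a Clark electrode in basal electron transport medium.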

[5] = biological target: T1, Photosystem I iron-sulfur center (Spinacia oleracea); assay: Inhibition of photosystem I in Spinacia oleracea (spinach) leaves intact chloroplasts assessed as electron transport flow from TMQH2 to MV at 200 uM; parameters: scale not given: the % may be the effect or the level left; summary of the method: as §2
[6] = biological target: T1, Photosystem I iron-sulfur center (Spinacia oleracea); assay: Inhibition of photosystem I in Spinacia oleracea (spinach) leaves intact chloroplasts assessed as electron transport flow from TMQH2 to MV at 100 uM; parameters: scale not given: the % may be the effect or the level left; summary of the method: as §2
[7] = biological target: T1, Photosystem I iron-sulfur center (Spinacia oleracea); assay: Inhibition of photosystem I in Spinacia oleracea (spinach) leaves intact chloroplasts assessed as electron transport flow from DCPIP to MV at 300 uM; parameters: scale not given: the % may be the effect or the level left
Summary of the method: (§3)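 Uncoupled PSI flow, reduced DCPIP to MV, in basal electron transport medium (3 mL). Additions: 10 µM DCMU, 100 µM DCPIP, 300 µM ascorbate and 6 mM NH4Cl. O2 uptake was monitored with a Clark electrode.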

[8] = biological target: T1, Photosystem I iron-sulfur center (Spinacia oleracea); assay: Inhibition of photosystem I in Spinacia oleracea (spinach) leaves intact chloroplasts assessed as electron transport flow from DCPIP to MV at 200 uM; parameters: scale not given: the % may be the effect or the level left; summary of the method: as §3
[9] = biological target: T1, Photosystem I iron-sulfur center (Spinacia oleracea); assay: Inhibition of photosystem I in Spinacia oleracea (spinach) leaves intact chloroplasts assessed as electron transport flow from DCPIP to MV at 100 uM; parameters: scale not given: the % may be the effect or the level left; summary of the method: as §3
Spinacia oleracea [10] = assay: Inhibition of uncoupled electron transport flow in Spinacia oleracea (spinach) leaves intact chloroplasts at 300 uM; assay type: functional
[11] = biological target: Photosystem II protein D1 (Spinacia oleracea) (UniProt P69560); assay: Inhibition of photosystem II in Spinacia oleracea (spinach) leaves intact chloroplasts assessed as electron transport flow from H2O to DCPIP at 200 uM; parameters: scale not given: the % may be the effect or the level left
Summary of the method: (§4)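 Uncoupled PSII, water to DCPIP, was followed as DCPIP-supported O2 evolution on a Clark electrode. Medium: basal electron transport medium with 1 µM DBMIB, 100 µM DCPIP, 300 µM K3[Fe(CN)6] and 6 mM NH4Cl, without MV. I50 values were calculated.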

[12] = biological target: Photosystem II protein D1 (Spinacia oleracea) (UniProt P69560); assay: Inhibition of photosystem II in Spinacia oleracea (spinach) leaves intact chloroplasts assessed as electron transport flow from H2O to DCPIP at 300 uM; parameters: scale not given: the % may be the effect or the level left; summary of the method: as §4
[13] = biological target: Photosystem II protein D1 (Spinacia oleracea) (UniProt P69560); assay: Inhibition of photosystem II in Spinacia oleracea (spinach) leaves intact chloroplasts assessed as electron transport flow from H2O to DCPIP at 100 uM; parameters: scale not given: the % may be the effect or the level left; summary of the method: as §4
Spinacia oleracea [14] = assay: Inhibition of ATP synthesis in Spinacia oleracea (spinach) leaves intact chloroplasts; assay type: functional; conditions: read-out: I50
Spinacia oleracea [15] = assay: Increase in chlorophyll a fluorescence in freshly lysed Spinacia oleracea (spinach) leaves chloroplasts at 10 uM
Spinacia oleracea [16] = assay: Inhibition of thylakoid membrane bound Magnesium-transporting Mg2+ ATPase in Spinacia oleracea (spinach) leaves chloroplasts assessed as enzyme activity at 6 mM; parameters: scale not given: the % may be the effect or the level left; summary of the method: as §1
Spinacia oleracea [17] = assay: Inhibition of thylakoid membrane bound Magnesium-transporting Mg2+ ATPase in Spinacia oleracea (spinach) leaves chloroplasts assessed as enzyme activity at 3 mM; parameters: scale not given: the % may be the effect or the level left; summary of the method: as §1
Spinacia oleracea [18] = assay: Inhibition of thylakoid membrane bound Magnesium-transporting Mg2+ ATPase in Spinacia oleracea (spinach) leaves chloroplasts assessed as enzyme activity at 1 mM; parameters: scale not given: the % may be the effect or the level left; summary of the method: as §1
[19] = biological target: T1, Photosystem I iron-sulfur center (Spinacia oleracea); assay: Inhibition of photosystem I in Spinacia oleracea (spinach) leaves chloroplasts assessed as effect on partial reaction from PMS reduced with ascorbate to MV using KCN treated thylakoids
Summary of the method: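 Chloroplasts were held in basal medium with 30 mM KCN for 60 min at 4 °C in the dark to release plastocyanin. They were then diluted in sucrose/30 mM HEPES-NaOH pH 7.2/2 mM MgCl2, centrifuged 5000g for 2 min and resuspended. Flow from 100 µM PMS/300 µM ascorbate to MV was assayed in basal medium plus 1 µM DBMIB.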

[20] = biological target: T1, Photosystem I iron-sulfur center (Spinacia oleracea); assay: Inhibition of photosystem I in Spinacia oleracea (spinach) leaves intact chloroplasts assessed as electron transport flow from TMQH2 to MV at 50 uM; parameters: scale not given: the % may be the effect or the level left; summary of the method: as §2
[21] = biological target: T1, Photosystem I iron-sulfur center (Spinacia oleracea); assay: Inhibition of photosystem I in Spinacia oleracea (spinach) leaves intact chloroplasts assessed as electron transport flow from DCPIP to MV at 50 uM; parameters: scale not given: the % may be the effect or the level left; summary of the method: as §3
[22] = biological target: Photosystem II protein D1 (Spinacia oleracea) (UniProt P69560); assay: Inhibition of photosystem II in Spinacia oleracea (spinach) leaves intact chloroplasts assessed as electron transport flow from H2O to DCPIP at 50 uM; parameters: scale not given: the % may be the effect or the level left; summary of the method: as §4
[23] = biological target: Photosystem II protein D1 (Spinacia oleracea) (UniProt P69560); assay: Inhibition of photosystem II in freshly lysed Spinacia oleracea (spinach) leaves chloroplasts assessed as induction of loss of reactions centers capacity to capture excitons at 300 to 900 uM
Summary of the method: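 JIP-test on Chl a fluorescence transients of freshly lysed spinach chloroplasts, dark-adapted 5 min at 20 µg/mL Chl. Measured at room temperature with a Handy PEA at 300, 600 and 900 µM. Parameters such as […] VJ were derived from the curves and expressed relative to control (%). Results are the average of three replicates.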

[24] = biological target: Photosystem II protein D1 (Spinacia oleracea) (UniProt P69560); assay: Inhibition of photosystem II in Spinacia oleracea (spinach) leaves intact chloroplasts assessed as electron transport flow from DPC to DCPIP at 300 uM; parameters: scale not given: the % may be the effect or the level left
Summary of the method: (§5)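 Thylakoids (45 µg Chl) were pretreated with 0.8 M Tris pH 8.0 for 30 min at 4 °C, centrifuged 5000g for 2 min and resuspended in reaction medium. Electron flow from DPC to DCPIP was read spectrophotometrically at 600 nm, with DCPIP reduction quantified by its molar extinction coefficient. I50 values were calculated.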

[25] = biological target: Photosystem II protein D1 (Spinacia oleracea) (UniProt P69560); assay: Inhibition of photosystem II in Spinacia oleracea (spinach) leaves intact chloroplasts assessed as electron transport flow from DPC to DCPIP at 100 uM; parameters: scale not given: the % may be the effect or the level left; summary of the method: as §5
[26] = biological target: Photosystem II protein D1 (Spinacia oleracea) (UniProt P69560); assay: Inhibition of photosystem II in Spinacia oleracea (spinach) leaves intact chloroplasts assessed as electron transport flow from H2O to SiMo at 300 uM; parameters: scale not given: the % may be the effect or the level left
Summary of the method: (§6)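 Uncoupled partial PSII reaction, water to silicomolybdate, measured by Clark electrode O2 evolution. Basal medium (sorbitol/KCl/MgCl2/KCN/30 mM tricine pH 8) was supplemented with 200 µM SiMo, 10 µM DCMU and 6 mM NH4Cl, without MV. I50 values were calculated.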

[27] = biological target: Photosystem II protein D1 (Spinacia oleracea) (UniProt P69560); assay: Inhibition of photosystem II in Spinacia oleracea (spinach) leaves intact chloroplasts assessed as electron transport flow from H2O to SiMo at 200 uM; parameters: scale not given: the % may be the effect or the level left; summary of the method: as §6
Spinacia oleracea [28] = assay: Inhibition of basal electron transport flow in Spinacia oleracea (spinach) leaves intact chloroplasts at 88 uM; assay type: functional
Spinacia oleracea [29] = assay: Inhibition of uncoupled electron transport flow in Spinacia oleracea (spinach) leaves intact chloroplasts; assay type: functional; conditions: read-out: I50
[30] = biological target: Photosystem II protein D1 (Spinacia oleracea) (UniProt P69560); assay: Inhibition of photosystem II in Spinacia oleracea (spinach) leaves intact chloroplasts assessed as electron transport flow from DPC to DCPIP at 200 uM; parameters: scale not given: the % may be the effect or the level left; summary of the method: as §5
[31] = biological target: Photosystem II protein D1 (Spinacia oleracea) (UniProt P69560); assay: Inhibition of photosystem II in Spinacia oleracea (spinach) leaves intact chloroplasts assessed as electron transport flow from H2O to SiMo at 100 uM; parameters: scale not given: the % may be the effect or the level left; summary of the method: as §6

Compound | Activity (Spinacia oleracea [1]) | Activity (Spinacia oleracea [2]) | Activity (Spinacia oleracea [3]) | Activity [4] | Activity [5] | Activity [6] | Activity [7] | Activity [8] | Activity [9] | Inhibition % (Spinacia oleracea [10]) | Activity [11] | Activity [12] | Activity [13] | IC50 (Spinacia oleracea [14]) | also measured
COc1cc(O)cc2c1C(=O)CC(c1ccc(O)c(-c3c(O)cc4oc(-c5ccc(O)cc5)cc(=O)c4c3O)c1)O2 (stereo not drawn) | 20% | 44% | 63% | 100% | 100% | 100% | 100% | 100% | 100% | 25% | 100% | 100% | 100% | 79 µM | –
CN(C)C(=O)Nc1ccc(Cl)c(Cl)c1 | – | – | – | – | – | – | – | – | – | – | – | – | – | – | Activity (Spinacia oleracea [15]): Active
Cl.N | – | – | – | – | – | – | – | – | – | – | – | – | – | – | Activity (Spinacia oleracea [16]): 124%; Activity (Spinacia oleracea [17]): 240%; Activity (Spinacia oleracea [18]): 206%
O=C1CC(c2ccc(O)c(-c3c(O)cc4oc(-c5ccc(O)cc5)cc(=O)c4c3O)c2)Oc2cc(O)cc(O)c21 (stereo not drawn) [2,3-DIHYDROROBUSTAFLAVONE] | 34% | 47% | 53% | 72% | 74% | 98% | 71% | 71% | 74% | 32% | 100% | 100% | 100% | 39 µM | inhibition [19]: inactive; Activity [20]: 100%; Activity [21]: 96%; Activity [22]: 100%
O=c1cc(-c2ccc(O)c(-c3c(O)cc4oc(-c5ccc(O)cc5)cc(=O)c4c3O)c2)oc2cc(O)cc(O)c12 [ROBUSTAFLAVONE] | 76% | 76% | 76% | 100% | 100% | 100% | 100% | 100% | 100% | – | 43% | 29% | 57% | 44 µM | inhibition [23]: Active; Activity [24]: 9%; Activity [25]: 89%; Activity [26]: 50%; Activity [27]: 50%; inhibition (Spinacia oleracea [28]): 22%; IC50 (Spinacia oleracea [29]): 88 µM; Activity [30]: 35%; Activity [31]: 100%
